# The list is not random: actives were taken first. Their share in the collection is about 2.2%.
# PPC-1+TRAIL kill = PPC-1 cancer cell killing with TRAIL present; PPC-1 cells + TRAIL, ATPLite viability luminescence; cell killing (% activity), % at 4 µM or 5 µM; 0.41% of 220,000 active; AID 1443;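 active = cell killing above 50% in the first pass at 4 µM, then a duplicate retest at 5 µM averaging 50% or more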
# C8 TRAIL sens = sensitizes caspase-8 expressing cells to TRAIL. NB7+C8 cells + TRAIL, ATPlite viability luminescence. inhibition (viability loss, TRAIL sensitization), % at 10 µM. 1% of 360,000 active. AID 624354;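 active = compounds causing at least 50% loss of cell viability in the single-dose screen, relative to plate controls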
# FLuc stim CS = affects firefly luciferase, flagging false hits in luciferase stimulation screens | P08659 | ATPlite luciferase biochemical, luminescence, 10 min; 0 = ATP-free wells, 1 = DMSO control | activation factor at 10 µM | 200,000 tested, under 10 active;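 active = luciferase activation factor, scaled between plate controls, of at least 2 with compound at 10 µM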
#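 Assay system: Luciferase/luciferin detection reagent, cell-free biochemical luciferase assay / Also added: ATP substrate / Schedule: 10 min at ambient temperature / Measured by: luminescence measurement of luciferase light output / Benchmarks: low control with PBS replacing ATP, high control enzyme plus ATP without compound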
# APP 5'UTR act = activates APP 5'UTR luciferase reporter; SH-SY5Y APP 5'UTR luciferase reporter, luminescence; zero percent = DMSO vehicle wells; activation, % at 2 µM; 1% of 190,000 active; AID 1276;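 active = activation above a set limit, based on mean plus 3 SD of controls, cut at about 140% in these data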
# FLuc inhib CS = inhibits firefly luciferase, flagging false hits in luciferase inhibition screens; inhibition, % at 10 µM; 1.5% of 200,000 active; AID 1006; P08659; ATPLite firefly luciferase biochemical luminescence, 10 min;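 active = inhibition above about 50% when tested at 10 µM, limit read from the data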
# NF-kB neuron act = raises NF-kB expression in human neuronal cells | fold change at 12.5 µM | 1.6% of 190,000 active | NF-kB reporter expression; hits give high values; in the data active = fold change above about 3.3
# A number is an active result; 0 = inactive; - = not tested or not shown.
SMILES,PPC-1+TRAIL kill,C8 TRAIL sens,FLuc stim CS,APP 5'UTR act,FLuc inhib CS,NF-kB neuron act
CN(C(=O)CN1CCCCCC1)c1c(N)n(Cc2ccccc2)c(=O)[nH]c1=O,-,0,-,-,-,-
COc1ccc(/C=N/NC(=S)Nc2ccccc2[N+](=O)[O-])cc1O,0,0,0,206.0,0,0
CC(C)C1COC(c2cccc3ccccc23)=N1 (stereo unspecified),0,0,0,0,0,3.69
C=CCN1C(=O)C(Cc2ccc(OCC)cc2)S/C1=N\N=C\c1cccs1 (stereo unspecified),0,0,0,0,0,0
Cc1cc(NC(=O)NC(C(F)(F)F)C(F)(F)F)no1,0,0,0,0,0,0
O=C(c1ccc(N2CCOCC2)cc1)c1cccs1,0,0,0,0,65.7,5.08
O=C(c1ccc(Cl)cc1)c1ccc(CN2C(=O)c3ccccc3C2=O)o1,0,0,0,0,0,0
COc1ccc(N/C=C/C(=O)c2ccc(Cl)cc2)cc1,0,0,0,152,0,0
Nc1nc(N)c2c(ccc3c2ccn3Cc2cccc([N+](=O)[O-])c2)n1,-,97,-,-,-,-
c1ccc(OCCSc2nnc3sc4ccccc4n23)cc1,0,0,0,0,80,0
CCOC(=O)CNC(=O)CSc1nnc(NC(=O)c2ccccc2Cl)s1,0,0,0,0,68.6,0
Oc1c(-c2cc(-c3ccco3)[nH]n2)ccc2ccccc12,0,0,0,0,0,8.7
Cc1cccc(/C=N/NC(=O)c2ccc(Br)cc2)c1,0,0,0,0,54,0
COc1ccc(CNC(=O)Cn2c(=O)n(CCC(=O)N3CCCCC3)c(=O)c3sccc32)cc1,-,0,-,-,-,-
COc1ccc(-c2csc(-c3ccc(C(=O)O)cc3)n2)cc1,0,0,0,0,0,7.57
O=C(c1cc(-c2ccc(Cl)cc2Cl)on1)N1CCOCC1,0,57,0,196,73,0
CN(C)CCC1(c2ccccc2)CCN(C)C1=O (stereo unspecified),-,0,-,-,-,-
O=C(NNC(=O)c1cc(-c2ccccc2)nc2ccccc12)Nc1cccc(Cl)c1,0,0,0,0,0,0
O=c1cc(-c2ccccc2)oc2ccc(Cl)cc12,-,0,-,-,-,-
Cc1cc(NCCCN2CCOCC2)n2ncc(-c3ccc(Cl)cc3)c2n1,0,0,0,0,0,0
CCC(=O)N(C)CCc1cc2c(c(OC)c1/C=N/NC(=O)c1ccccc1O)OCO2,0,0,0,0,0,0
Cc1ccccc1C(=O)Nc1nnc(SCC(=O)NC2CC2)s1,-,53.2,-,-,-,-
Clc1ccc(C2=NN=C3COc4ccccc4N3C2)cc1,0,0,0,0,0,0
Cc1ccc(-c2nc(NC(=O)c3nn(C)cc3[N+](=O)[O-])sc2C)cc1,0,93,0,0,0,0
CC(=O)Oc1ccc2occ(-c3ccccc3)c2c1,-,0,-,-,-,-
SMILES,PPC-1+TRAIL kill,C8 TRAIL sens,FLuc stim CS,APP 5'UTR act,FLuc inhib CS,NF-kB neuron act
CN(C)/C=N/NC(=O)c1ccc(Cl)cc1,0,0,0,0,0,0
CC(C)OC(=O)c1ccc(NCc2cc(O)ccc2O)cc1,-,73,-,-,-,-
COc1ccccc1C1=NOC(CN2C(=O)c3ccccc3S2(=O)=O)C1 (stereo unspecified),0,0,-,-,-,-
O=C1C2C3C=CC(CC3)C2C(=O)N1/N=C/c1c[nH]c2ccccc12 (stereo unspecified),0,0,0,0,51.6,0
COc1ccc(N/C(C)=C/C(=O)c2ccccc2)cc1,0,0,0,0,0,3.43
O=C(CSc1nnc(NC(=O)c2ccco2)s1)Nc1ccccc1F,0,0,0,0,0,0
COc1ccc(NC(=O)c2ccc3c(c2)OCCO3)cc1OC,-,52.2,-,-,-,-
COc1ccc(-c2cc(C(=O)O)nc3ccc4ccccc4c23)cc1OC,0,0,0,0,65,0
CCC(C)C(NC(N)=O)C(=O)Nc1ccc(C(=O)OC)cc1 (stereo unspecified),0,0,0,0,0,0
CCOC(CNc1ncnc2c1cnn2C)OCC,0,0,0,0,0,0
O=C(NCc1ccccc1)c1cc(-c2cccs2)on1,0,0,0,0,0,0
CC(=O)Nc1ccc(N/C=C/C(=O)c2ccccc2)cc1,-,0,-,-,-,-
CCOc1ccc(C(=O)NCC(=O)OCC(=O)Nc2ccc(C)c(S(=O)(=O)N(C)C)c2)cc1,0,0,0,0,65,0
CCOc1ccc(CCNC(=O)c2cc3c(s2)CS(=O)(=O)C3)cc1OCC,-,0,-,-,-,-

# Source: PubChem
